Legend:
[1] = target: Cyclin-dependent kinase 17 (Homo sapiens) (UniProt Q00537); assay: Competitive binding affinity to PCTK2 (unknown origin) at 10 uM in presence of ATP relative to control
[2] = target: LIM domain kinase 2 (Homo sapiens, UniProt P53671); assay: Competitive binding affinity to LIMK2 (unknown origin) at 10 uM in presence of ATP relative to control
In short: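 In vitro ATP-site competition binding assay, part of profiling against a diverse panel of 128 kinases. Each compound was tested at a single concentration of 10 µM. Kinome selectivity was summarized as S15 selectivity scores.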

[3] = target: T1, MAP/microtubule affinity-regulating kinase 4 (Homo sapiens) (UniProt Q96L34); assay: Competitive binding affinity to MARK4 (unknown origin) at 10 uM in presence of ATP relative to control
T1 sequence (whole entry): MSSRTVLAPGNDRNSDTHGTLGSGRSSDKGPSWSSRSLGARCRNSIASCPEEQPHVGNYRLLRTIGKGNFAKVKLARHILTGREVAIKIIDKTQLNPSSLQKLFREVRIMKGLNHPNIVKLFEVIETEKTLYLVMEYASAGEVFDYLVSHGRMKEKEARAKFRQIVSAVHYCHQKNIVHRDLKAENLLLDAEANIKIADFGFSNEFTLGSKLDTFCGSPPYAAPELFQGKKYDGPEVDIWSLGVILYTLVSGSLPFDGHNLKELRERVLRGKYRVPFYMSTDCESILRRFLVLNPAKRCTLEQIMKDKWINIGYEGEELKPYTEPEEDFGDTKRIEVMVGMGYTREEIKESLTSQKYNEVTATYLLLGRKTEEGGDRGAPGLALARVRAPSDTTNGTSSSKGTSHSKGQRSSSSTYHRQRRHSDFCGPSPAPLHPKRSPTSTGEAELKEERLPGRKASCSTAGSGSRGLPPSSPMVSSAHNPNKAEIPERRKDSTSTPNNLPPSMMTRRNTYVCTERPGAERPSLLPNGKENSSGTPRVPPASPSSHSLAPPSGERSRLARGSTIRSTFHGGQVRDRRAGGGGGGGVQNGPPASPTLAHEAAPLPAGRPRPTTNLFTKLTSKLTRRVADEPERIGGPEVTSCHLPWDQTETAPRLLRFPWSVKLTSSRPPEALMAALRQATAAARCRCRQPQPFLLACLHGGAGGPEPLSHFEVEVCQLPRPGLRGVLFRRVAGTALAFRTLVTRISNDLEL
In short: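 In vitro ATP-site competition binding assay across a diverse panel of 128 kinases, with compound tested at a single concentration. Kinase selectivity scores (S15) were calculated from the panel profiles.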

[4] = target: Activin receptor type-2B (Homo sapiens) (UniProt Q13705); assay: Competitive binding affinity to ACVR2B (unknown origin) at 10 uM in presence of ATP relative to control
Sequence of Activin receptor type-2B (Homo sapiens) (Q13705 whole entry): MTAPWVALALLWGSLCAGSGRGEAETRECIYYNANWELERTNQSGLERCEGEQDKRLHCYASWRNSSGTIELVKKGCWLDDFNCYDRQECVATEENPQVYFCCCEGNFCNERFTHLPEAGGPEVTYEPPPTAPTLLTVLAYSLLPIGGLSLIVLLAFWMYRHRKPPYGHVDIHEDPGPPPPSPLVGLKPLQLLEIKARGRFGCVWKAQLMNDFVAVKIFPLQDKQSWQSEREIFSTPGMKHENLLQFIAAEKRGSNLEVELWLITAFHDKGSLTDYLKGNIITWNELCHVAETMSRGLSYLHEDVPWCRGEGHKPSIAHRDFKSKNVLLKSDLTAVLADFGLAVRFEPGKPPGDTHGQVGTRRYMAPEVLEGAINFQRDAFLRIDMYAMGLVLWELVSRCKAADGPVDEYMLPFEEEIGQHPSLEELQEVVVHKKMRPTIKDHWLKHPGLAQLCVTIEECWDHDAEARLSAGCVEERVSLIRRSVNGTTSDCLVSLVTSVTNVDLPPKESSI

[5] = species on record: Homo sapiens; assay: Competitive binding affinity to EGFR S752 to I759 deletion mutant (unknown origin) at 10 uM in presence of ATP relative to control
[6] = target: Phosphatidylinositol 4,5-bisphosphate 3-kinase catalytic subunit alpha isoform (Homo sapiens) (UniProt P42336); assay: Competitive binding affinity to PIK3CA (unknown origin) at 10 uM in presence of ATP relative to control
Sequence of Phosphatidylinositol 4,5-bisphosphate 3-kinase catalytic subunit alpha isoform (Homo sapiens) (P42336 whole entry, canonical isoform): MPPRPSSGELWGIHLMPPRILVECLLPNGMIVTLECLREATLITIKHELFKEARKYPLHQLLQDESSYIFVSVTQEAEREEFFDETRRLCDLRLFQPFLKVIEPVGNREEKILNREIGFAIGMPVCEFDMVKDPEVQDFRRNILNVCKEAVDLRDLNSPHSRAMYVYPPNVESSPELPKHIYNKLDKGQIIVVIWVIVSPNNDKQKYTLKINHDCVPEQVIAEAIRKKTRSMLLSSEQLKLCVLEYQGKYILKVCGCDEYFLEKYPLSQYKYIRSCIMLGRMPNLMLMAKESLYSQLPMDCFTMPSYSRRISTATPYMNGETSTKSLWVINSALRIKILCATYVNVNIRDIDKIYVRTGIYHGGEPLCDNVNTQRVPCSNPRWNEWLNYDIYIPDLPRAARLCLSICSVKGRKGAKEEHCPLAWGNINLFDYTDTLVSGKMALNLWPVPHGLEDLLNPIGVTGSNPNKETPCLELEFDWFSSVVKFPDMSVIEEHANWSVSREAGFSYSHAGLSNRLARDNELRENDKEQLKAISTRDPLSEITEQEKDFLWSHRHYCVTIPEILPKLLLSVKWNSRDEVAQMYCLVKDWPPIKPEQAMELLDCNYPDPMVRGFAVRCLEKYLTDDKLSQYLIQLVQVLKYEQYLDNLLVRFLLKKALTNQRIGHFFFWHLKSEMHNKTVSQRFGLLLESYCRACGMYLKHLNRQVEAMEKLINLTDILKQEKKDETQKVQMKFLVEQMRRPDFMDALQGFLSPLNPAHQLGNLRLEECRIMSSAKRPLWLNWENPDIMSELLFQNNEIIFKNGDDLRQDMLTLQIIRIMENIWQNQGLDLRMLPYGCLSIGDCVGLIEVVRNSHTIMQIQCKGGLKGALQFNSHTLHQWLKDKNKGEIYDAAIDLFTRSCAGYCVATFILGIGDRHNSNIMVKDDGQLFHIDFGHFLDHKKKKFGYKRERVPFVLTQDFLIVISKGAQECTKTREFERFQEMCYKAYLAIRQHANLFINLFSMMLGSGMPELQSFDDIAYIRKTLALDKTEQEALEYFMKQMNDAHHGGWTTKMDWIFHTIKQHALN

[7] = target: T2, Interleukin-1 receptor-associated kinase 3 (Homo sapiens) (UniProt Q9Y616); assay: Competitive binding affinity to IRAK3 (unknown origin) at 10 uM in presence of ATP relative to control
T2 sequence (whole entry): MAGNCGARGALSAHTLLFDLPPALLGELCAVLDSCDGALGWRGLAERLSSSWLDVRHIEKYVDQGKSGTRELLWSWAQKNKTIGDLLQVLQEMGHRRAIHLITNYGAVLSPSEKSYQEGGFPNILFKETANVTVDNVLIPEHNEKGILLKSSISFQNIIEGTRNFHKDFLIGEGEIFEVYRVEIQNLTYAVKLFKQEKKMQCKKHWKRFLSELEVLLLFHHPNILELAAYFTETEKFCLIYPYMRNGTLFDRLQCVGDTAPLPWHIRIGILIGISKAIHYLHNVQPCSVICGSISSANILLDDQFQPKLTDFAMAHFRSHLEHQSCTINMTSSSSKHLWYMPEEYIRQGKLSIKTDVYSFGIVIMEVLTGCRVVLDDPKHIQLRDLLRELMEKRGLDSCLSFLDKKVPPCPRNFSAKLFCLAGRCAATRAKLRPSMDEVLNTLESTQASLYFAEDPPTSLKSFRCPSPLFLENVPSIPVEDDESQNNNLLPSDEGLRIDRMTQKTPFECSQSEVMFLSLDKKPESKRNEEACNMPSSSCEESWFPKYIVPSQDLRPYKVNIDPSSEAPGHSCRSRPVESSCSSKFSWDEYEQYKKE

[8] = target: T3, Serine/threonine-protein kinase 17B (Homo sapiens) (UniProt O94768); assay: Competitive binding affinity to STK17B (unknown origin) at 10 uM in presence of ATP relative to control
T3 sequence (whole entry): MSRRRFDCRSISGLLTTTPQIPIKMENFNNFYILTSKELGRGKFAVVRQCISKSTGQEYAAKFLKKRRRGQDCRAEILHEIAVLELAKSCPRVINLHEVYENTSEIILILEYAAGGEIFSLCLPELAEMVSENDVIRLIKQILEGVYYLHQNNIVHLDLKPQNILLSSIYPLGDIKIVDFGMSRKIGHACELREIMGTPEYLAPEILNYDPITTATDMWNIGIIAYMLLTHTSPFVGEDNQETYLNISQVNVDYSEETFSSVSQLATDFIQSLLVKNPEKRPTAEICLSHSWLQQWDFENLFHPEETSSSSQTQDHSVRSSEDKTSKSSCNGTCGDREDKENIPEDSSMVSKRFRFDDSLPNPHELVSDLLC

Sequence of Cyclin-dependent kinase 17 (Homo sapiens) (Q00537 whole entry, looked up, the tested form may be a part): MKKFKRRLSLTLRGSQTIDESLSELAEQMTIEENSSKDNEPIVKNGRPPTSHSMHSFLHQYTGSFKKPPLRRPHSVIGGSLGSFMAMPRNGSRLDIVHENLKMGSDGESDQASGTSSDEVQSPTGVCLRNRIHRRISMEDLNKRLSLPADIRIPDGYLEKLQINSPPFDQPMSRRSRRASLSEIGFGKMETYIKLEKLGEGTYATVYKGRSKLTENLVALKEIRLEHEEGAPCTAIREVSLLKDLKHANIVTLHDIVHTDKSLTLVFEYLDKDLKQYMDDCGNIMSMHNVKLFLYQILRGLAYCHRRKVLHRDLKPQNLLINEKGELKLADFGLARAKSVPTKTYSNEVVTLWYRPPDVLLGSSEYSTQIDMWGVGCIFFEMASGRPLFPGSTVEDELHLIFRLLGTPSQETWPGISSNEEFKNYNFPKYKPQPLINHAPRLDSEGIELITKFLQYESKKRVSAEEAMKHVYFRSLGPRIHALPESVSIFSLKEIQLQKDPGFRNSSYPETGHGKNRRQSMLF
Sequence of LIM domain kinase 2 (P53671 whole entry, looked up, the tested form may be a part): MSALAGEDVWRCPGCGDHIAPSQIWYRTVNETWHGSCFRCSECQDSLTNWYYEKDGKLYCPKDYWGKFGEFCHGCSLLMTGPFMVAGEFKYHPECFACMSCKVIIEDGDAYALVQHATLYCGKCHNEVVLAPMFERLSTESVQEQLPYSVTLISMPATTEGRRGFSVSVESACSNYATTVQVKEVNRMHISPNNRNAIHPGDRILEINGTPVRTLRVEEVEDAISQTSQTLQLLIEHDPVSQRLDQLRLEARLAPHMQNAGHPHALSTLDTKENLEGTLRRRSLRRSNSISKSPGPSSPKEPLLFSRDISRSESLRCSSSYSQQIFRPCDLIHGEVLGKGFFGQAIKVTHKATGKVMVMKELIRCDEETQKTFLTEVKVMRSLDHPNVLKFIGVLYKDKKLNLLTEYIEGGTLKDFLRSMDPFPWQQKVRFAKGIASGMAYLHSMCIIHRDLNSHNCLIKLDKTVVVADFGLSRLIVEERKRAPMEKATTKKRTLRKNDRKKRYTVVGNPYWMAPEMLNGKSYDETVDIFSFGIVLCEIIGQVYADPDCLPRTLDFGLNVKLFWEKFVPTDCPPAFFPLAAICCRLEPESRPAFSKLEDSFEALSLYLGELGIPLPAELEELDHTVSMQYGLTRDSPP

Row | inhibition [1] [%] | inhibition [2] [%] | inhibition [3] [%] | inhibition [4] [%] | inhibition [5] [%] | inhibition [6] [%] | inhibition [7] [%] | inhibition [8] [%] | SMILES
1 | 73 | 81 | < 50 | < 50 | < 50 | < 50 | 87 |  | O[C@H]1CC[C@H](Nc2nccc(-n3ccc4ccccc43)n2)CC1
2 |  | > 85 |  |  |  |  |  |  | CS(=O)(=O)CCCOc1cccc2c1ccn2-c1ccnc(N[C@H]2CC[C@H](C(=O)N3CCC(O)CC3)CC2)n1
3 |  |  |  |  |  |  |  | < 50 | O=C([C@H]1CC[C@H](Nc2nccc(-n3nnc4ccccc43)n2)CC1)N1CCOCC1

Second part, the molecule before the results:

Row | SMILES | inhibition [1] [%] | inhibition [2] [%] | inhibition [3] [%] | inhibition [4] [%] | inhibition [5] [%] | inhibition [6] [%] | inhibition [7] [%] | inhibition [8] [%]
4 | O[C@H]1CC[C@H](Nc2nccc(-n3ncc4ccccc43)n2)CC1 | 78 | 76 | < 50 | < 50 | < 50 | 78 | 88 | 
5 | N[C@H]1CC[C@H](Nc2nccc(-n3nnc4ccccc43)n2)CC1 |  |  |  |  |  |  |  | 92
6 | O[C@H]1CC[C@H](Nc2nccc(-c3n[nH]c4ccccc34)n2)CC1 |  | 100 | 67 | < 50 | < 50 |  |  | 99
7 | O[C@H]1CC[C@H](Nc2nccc(-n3nnc4ccccc43)n2)CC1 | 88 | 78 | < 50 | 74 | < 50 | 84 | 85 | 

Source: ChEMBL document CHEMBL2424622, “Development of amino-pyrimidine inhibitors of c-Jun N-terminal kinase (JNK): kinase profiling guided optimization of a 1,2,3-benzotriazole lead” (Bioorg Med Chem Lett, 2013)
